Test results published in PubChem BioAssay AID651952 (The Scripps Research Institute Molecular Screening Center, 2012).
Out of some 2,400 compounds screened, about 940 (39%) were called active. Only a sample is shown. Values without a mark were called inactive.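 How the source made its calls: active means inhibition above the plate's mean compound inhibition plus 3 SD, computed per plate (cut at about 22% in these data); inactive means the rest.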

Assay: reduced calcium signal in Ga16 cells – fluorescence, CHO-Ga16 cells, counter-screen for TAAR1 agonist project (AID 651952);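 further: 0% = EC80 ATP with DMSO and 100% = DMSO wells without ATP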
Conditions: CHO-Ga16 ATP-induced calcium, Fluo-8 fluorescence; at 3 µM; active compounds read high
Method in brief: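 replicates = triplicate wells per compound | material = CHO-Gα16 parent cell line without hTAAR1 | incubation = 17–24 h seeding, dye 75 min 37 °C, 30 min RT | measure = percent inhibition from peak-to-pre-ATP-basal fluorescence ratio, scaled between controls | signal = Fluo-8 fluorescence, Ex 470–495 nm, Em 515–575 nm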

| SMILES | inhibition |
| --- | --- |
| COc1ccc(Br)cc1CNCCc1cccc(Cl)c1 | 14.7% |
| O=C1NC(=O)N(Cc2ccco2)C(=O)/C1=C\c1ccc(-c2ccc(F)cc2)o1 | 44% (active) |
| CCC(=NCCc1ccccc1)c1c(O)n(C2CCCCC2)c(=O)[nH]c1=O | 21.1% |
| c1ccc(CCNC2CCCCCC2)cc1 | 2.61% |
| CCCCC(=O)N/N=C/c1c(O)n(CC)c(=S)n(CC)c1=O | 64.5% (active) |
| NCC(O)c1ccc(O)cc1 (centres undefined) | 3.87% |
| Clc1ccc2nc3c(c(-c4ccccc4)c2c1)CNCC3 | 0.28% |
| CC(Cc1ccccc1)NC=O (centres undefined) | 11.2% |
| Cc1cccc(N2C(=O)NC(=O)/C(=C\c3cnn(-c4ccccc4)c3)C2=O)c1 | 40.6% (active) |
